Here are results for six compounds from ChEMBL document CHEMBL3817787, “Lead Optimization of 2-Phenylindolylglyoxylyldipeptide Murine Double Minute (MDM)2/Translocator Protein (TSPO) Dual Inhibitors for the Treatment of Gliomas” (J Med Chem, 2016).

Data set [1] has as its target Translocator protein (Rattus norvegicus) (UniProt P16257). In words: (§1) Displacement of [3H]PK11195 from TSPO in rat kidney mitochondrial membrane after 90 mins by liquid scintillation counting method. The data set is classed as cell membranes. In a few lines: (§2)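 TSPO binding by radioligand displacement of the TSPO-selective [3H]PK11195 across a concentration range; Ki derived.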
A general note: Loss of bound radioactivity is the signal in a displacement assay; it reports binding, not function.

The target in the next data set is Translocator protein (Rattus norvegicus, UniProt P16257). The description is as §1. The class given is cell membranes. The method, boiled down: as §2
Translocator protein, sequence (P16257 whole entry, looked up): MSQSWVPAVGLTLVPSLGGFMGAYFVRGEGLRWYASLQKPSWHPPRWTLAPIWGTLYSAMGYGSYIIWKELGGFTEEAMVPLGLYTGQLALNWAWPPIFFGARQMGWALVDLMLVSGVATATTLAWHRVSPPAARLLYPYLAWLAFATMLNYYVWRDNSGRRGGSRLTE
The nature of data set [2]: Antiproliferative activity against human MSC at 10 uM after 48 hrs by MTS assay. In a few lines: (§3)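 Non-tumoural human mesenchymal stem cells exposed to 100 nM-10 µM for 48 h; viability read by MTS assay.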
Data set [3] is described as follows: Antiproliferative activity against human U87MG cells expressing wild type p53 after 48 hrs by MTS assay. To be noted: U-87 MG.
Data set [4] can be described thus: Antiproliferative activity against human U343MG cells expressing wild type p53 after 48 hrs by MTS assay. To be noted: U-343MG. In general terms: Formazan colour is commonly taken as a measure of viable cells.
A further data set has as its system T98G. The experiment in a line: Growth inhibition of human T98G cells expressing p53 mutant after 48 hrs by MTS assay relative to control. The data set is classed as functional. The method, boiled down:
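Wild-type p53 U87MG and U343MG cells and mutant-p53 T98G cells were treated with a range of compound concentrations, using the same protocol for each line. Viability was read by MTS assay, and the 48 h treatment with 100 nM–10 µM is stated for U87MG. Results are given as percent inhibition or viable cells versus control, with IC50 taken from concentration–response curves.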

The species named for another data set is Homo sapiens. In words: Growth inhibition of human U87MG-derived CSC at 100 uM after 7 days by MTS assay relative to control. The data set is classed as functional. The method, boiled down:
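Glioma CSC viability measured after 24 h and after prolonged (seven-day) exposure, at concentrations up to 100 µM; CSC depletion expressed versus control.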

Data set [5] in a line: Antiproliferative activity against human MSC at 0.01 to 10 uM after 48 hrs by MTS assay. The conditions noted are these: in the assay text read “0.1 to 10 uM” for “0.01 to 10 uM”. The method, boiled down:
as §3

Data set [6] in a line: Growth inhibition of human U87MG cells at 50 uM after 72 hrs by MTS assay relative to control. The conditions noted are these: U-87 MG, read-out: GI. The data set is classed as functional, U-87MG ATCC. The method, boiled down: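 U87MG cells were exposed to temozolomide (50 µM) alone or combined with 100 nM dual inhibitor for at least 72 h. Viability was measured and expressed as reduction relative to untreated control.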

pIC50, pKi: −log10 of the molar value. Active and inactive are the calls of the source. No cut-off for these calls is given here.

Translocator protein (Rattus norvegicus), sequence (P16257 whole entry, looked up): as above

For the compound `CC[C@H](C)[C@H](NC(=O)C(=O)c1c(-c2ccccc2)[nH]c2ccccc12)C(=O)N[C@H](C(=O)OC)[C@@H](C)CC`, the inhibition entry in data set [1] is “Dose-dependent effect”. The pKi (in general, the negative decadic logarithm of the Ki, by convention in mol/L) at Translocator protein is 6.00.

In the case of `CCOC(=O)[C@H](Cc1ccccc1)NC(=O)[C@H](CC(C)C)NC(=O)C(=O)c1c(-c2ccccc2)[nH]c2ccccc12`, the Activity entry is given as “Toxic” in [2] and “Non-toxic” in data set [5]. Moreover, the inhibition result in data set [1] is “Dose-dependent effect”. For the same compound, the pKi at Translocator protein was 6.37. Besides, the pIC50 (as a rule, −log10 of the IC50, conventionally taken in molar units) in data set [3] was 5.59; in [4], 5.68. The “growth inhibition (GI)” value with T98G is “inactive”. The same compound yielded a growth inhibition (GI) in the data set filed under Homo sapiens of 65%.

Consider `Cn1nnc2c(C(N)=O)ncn2c1=O` [TEMOZOLOMIDE], for which the inhibition of growth at 50 µM in data set [6] amounted to 55%.

Take `CC[C@H](C)[C@H](NC(=O)[C@@H](NC(=O)C(=O)c1c(-c2ccccc2)[nH]c2ccccc12)C(C)C)C(=O)OC`: the inhibition entry in [1] was “Dose-dependent effect”. The compound also had a pKi at Translocator protein of 6.11.

In the case of `COC(=O)[C@H](CC(C)C)NC(=O)[C@@H](NC(=O)C(=O)c1c(-c2ccccc2)[nH]c2ccccc12)C(C)C`, the inhibition entry in [1] is “Dose-dependent effect”. Also, the pKi on Translocator protein is 6.44.

As for `COc1ccc(C2=NC(c3ccc(Cl)cc3)C(c3ccc(Cl)cc3)N2C(=O)N2CCNC(=O)C2)c(OC(C)C)c1` (centres undefined), the pIC50 in data set [3] is 5.19; in [4], 4.90. In addition, the “growth inhibition (GI)” value in the data set on T98G is “inactive”. In the data set filed under Homo sapiens, this compound gave a growth inhibition (GI) of 45%.
